Measurements taken from BindingDB's records for doi:10.1021/jm030110r (Pharmaceutical Research Institute, 2003).

Biological target: Proto-oncogene tyrosine-protein kinase Src (Rattus norvegicus, UniProt Q9WUD9)
Experiment: Inhibition of v-Src tyrosine kinase autophosphorylation in SR3Y1 cells after 15 hr
Procedure, shortened: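 SR-3Y1 cells exposed to drug 15 h, lysed on ice 20 min in Tris pH 7.5 RIPA-type buffer with protease inhibitors and 1 mM vanadate. Equal-protein lysates run on SDS-PAGE, blotted with anti-phosphotyrosine antibody, HRP secondary, ECL detection. IC50 = concentration halving tyrosine phosphorylation.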

Proto-oncogene tyrosine-protein kinase Src, sequence (Q9WUD9 2-536 limits assumed): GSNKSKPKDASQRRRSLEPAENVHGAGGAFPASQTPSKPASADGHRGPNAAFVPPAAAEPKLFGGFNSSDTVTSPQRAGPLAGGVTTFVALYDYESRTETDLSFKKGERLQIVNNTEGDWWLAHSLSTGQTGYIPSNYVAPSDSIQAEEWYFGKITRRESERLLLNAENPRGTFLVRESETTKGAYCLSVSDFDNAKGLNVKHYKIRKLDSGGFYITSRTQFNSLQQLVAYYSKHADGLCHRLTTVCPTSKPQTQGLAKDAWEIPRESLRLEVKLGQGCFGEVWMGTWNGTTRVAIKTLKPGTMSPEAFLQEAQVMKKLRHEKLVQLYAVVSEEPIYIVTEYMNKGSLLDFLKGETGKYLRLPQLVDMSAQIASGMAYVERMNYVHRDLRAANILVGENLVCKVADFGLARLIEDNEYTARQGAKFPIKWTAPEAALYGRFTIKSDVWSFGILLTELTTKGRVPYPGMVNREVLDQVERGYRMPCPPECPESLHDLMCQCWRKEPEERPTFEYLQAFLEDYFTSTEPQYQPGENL

## C[C@@H]1C[C@H]2O[C@@H]2\C=C/C=C/C(=N\OCC(=O)N2CCN(C)CC2)Cc2c(Cl)c(O)cc(O)c2C(=O)O1 [16-Chloro-17,19-dihydroxy-4-methyl-3,7-dioxa-tricyclo[13.4.0.0*6,8*]nonadeca-1(19),9,11,15,17-pentaene-2,13-dione 13-{O-[2-(4-methyl-piperazin-1-yl)-2-oxo-ethyl]-oxime}]
  IC50: 0.013 µM
